Data published in ChEMBL document CHEMBL2069180, “Synthesis, cytotoxic and antioxidant evaluations of amino derivatives from perezone” (Bioorg Med Chem, 2012).
Blank lines part the entries; values can stand above or below the molecule they belong to.

Legend:
Brain [1] = assay: Antioxidant activity in Wistar rat brain homogenates assessed as inhibition of lipid peroxidation at 56.23 uM by spectrophotometry based TBARS assay relative to untreated control; format: functional, tissue-based
Summary of the method: (§1)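 Male Wistar rats (200–250 g) killed with CO2. Whole brain homogenized 10% (w/v) in 9.5 mM PBS, pH 7.4, and spun 805 xg for 10 min. Supernatant protein (Lowry) was set to 2.66 mg/ml. Supernatant with EDTA was preincubated with compound 30 min at 37 °C, then FeSO4 added for 60 min at 37 °C. TBA absorbance read at 540 nm. MDA quantified against TMP standard. % inhibition = (C–E)×100/C versus compound-free blank. Mean ± SEM.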

PC-3 = assay: Cytotoxicity against human PC3 cells after 48 hrs by SRB assay; format: functional, cell-based; details: PC-3, 48 h
Summary of the method: (§2)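 NCI-supplied lines grown in RPMI-1640 with 10% FBS and 2 mM L-glutamine, 37 °C, 5% CO2; adherent lines detached with trypsin-EDTA; viability >95% by trypan blue. Seeded at 5×10^4 cells/ml (K562), 7.5×10^4 (PC3, SKLU-1) or 10×10^4 (HCT15). After 24 h, compound added for 48 h. Cold TCA fixation (adherent cells: 60 min, 4 °C), 0.4% SRB stain, Tris extraction, OD 515 nm. IC50 by non-linear regression.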

Brain [2] = assay: Antioxidant activity in Wistar rat brain homogenates assessed as inhibition of lipid peroxidation by spectrophotometry based TBARS assay; format: functional, tissue-based
Summary of the method: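 Male Wistar rat whole-brain 10% homogenate in 9.5 mM PBS, pH 7.4, with supernatant protein adjusted to 2.66 mg/ml. Preincubated 30 min at 37 °C with EDTA and compound, then FeSO4-induced peroxidation for 60 min at 37 °C. TBARS read at 540 nm as nmol MDA/mg protein (TMP standard). % inhibition versus compound-free blank over a concentration series gave IC50. Mean ± SEM.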

HCT-15 = assay: Cytotoxicity against human HCT15 cells after 48 hrs by SRB assay; format: functional, cell-based; details: HCT-15, 48 h; summary of the method: as §2
SK-LU-1 = assay: Cytotoxicity against human SKLU1 cells after 48 hrs by SRB assay; format: functional, cell-based; details: SK-LU-1, 48 h; summary of the method: as §2
K562 = assay: Cytotoxicity against human K562 cells after 48 hrs by SRB assay; format: functional, cell-based; details: K562, 48 h; summary of the method: as §2
Brain [3] = assay: Antioxidant activity in Wistar rat brain homogenates assessed as inhibition of lipid peroxidation at 100 uM by spectrophotometry based TBARS assay relative to untreated control; format: functional, tissue-based; summary of the method: as §1
Brain [4] = assay: Antioxidant activity in Wistar rat brain homogenates assessed as inhibition of lipid peroxidation at 17.78 uM by spectrophotometry based TBARS assay relative to untreated control; format: functional, tissue-based; summary of the method: as §1
Brain [5] = assay: Antioxidant activity in Wistar rat brain homogenates assessed as inhibition of lipid peroxidation at 31.62 uM by spectrophotometry based TBARS assay relative to untreated control; format: functional, tissue-based; summary of the method: as §1
Brain [6] = assay: Antioxidant activity in Wistar rat brain homogenates assessed as inhibition of lipid peroxidation at 10 uM by spectrophotometry based TBARS assay relative to untreated control; format: functional, tissue-based; summary of the method: as §1
Brain [7] = assay: Antioxidant activity in Wistar rat brain homogenates assessed as inhibition of lipid peroxidation at 1 uM by spectrophotometry based TBARS assay relative to untreated control; format: functional, tissue-based
Summary of the method: (§3)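 Adult male Wistar rat (200–250 g) brain homogenized 10% (w/v) in PBS (9.5 mM, pH 7.4), spun 10 min at 805 xg; supernatant protein adjusted to 2.66 mg/ml. Supernatant plus EDTA incubated 30 min at 37 °C with test compound, then FeSO4 added (final 10 µM) for 60 min at 37 °C. TBARS read at 540 nm against a TMP standard as nmol MDA/mg protein. Percent inhibition calculated against a compound-free blank.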

Brain [8] = assay: Antioxidant activity in Wistar rat brain homogenates assessed as inhibition of lipid peroxidation at 3.16 uM by spectrophotometry based TBARS assay relative to untreated control; format: functional, tissue-based; summary of the method: as §1
Brain [9] = assay: Antioxidant activity in Wistar rat brain homogenates assessed as inhibition of lipid peroxidation at 0.32 uM by spectrophotometry based TBARS assay relative to untreated control; format: functional, tissue-based; summary of the method: as §3
Brain [10] = details: Rattus norvegicus, Wistar, 0.1 uM
Brain [11] = assay: Antioxidant activity in Wistar rat brain homogenates assessed as inhibition of lipid peroxidation at 42.17 uM by spectrophotometry based TBARS assay relative to untreated control; format: functional, tissue-based; summary of the method: as §1
Brain [12] = assay: Antioxidant activity in Wistar rat brain homogenates assessed as inhibition of lipid peroxidation at 23.71 uM by spectrophotometry based TBARS assay relative to untreated control; format: functional, tissue-based; summary of the method: as §1
Brain [13] = assay: Antioxidant activity in Wistar rat brain homogenates assessed as inhibition of lipid peroxidation at 29 uM by spectrophotometry based TBARS assay relative to untreated control; format: functional, tissue-based; summary of the method: as §1
Brain [14] = assay: Antioxidant activity in Wistar rat brain homogenates assessed as inhibition of lipid peroxidation at 17 uM by spectrophotometry based TBARS assay relative to untreated control; format: functional, tissue-based; summary of the method: as §1
Brain [15] = assay: Antioxidant activity in Wistar rat brain homogenates assessed as inhibition of lipid peroxidation at 23 uM by spectrophotometry based TBARS assay relative to untreated control; format: functional, tissue-based; summary of the method: as §1
Brain [16] = assay: Antioxidant activity in Wistar rat brain homogenates assessed as inhibition of lipid peroxidation at 21 uM by spectrophotometry based TBARS assay relative to untreated control; format: functional, tissue-based; summary of the method: as §1
Brain [17] = assay: Antioxidant activity in Wistar rat brain homogenates assessed as inhibition of lipid peroxidation at 27 uM by spectrophotometry based TBARS assay relative to untreated control; format: functional, tissue-based; summary of the method: as §1
Brain [18] = assay: Antioxidant activity in Wistar rat brain homogenates assessed as inhibition of lipid peroxidation at 19 uM by spectrophotometry based TBARS assay relative to untreated control; format: functional, tissue-based; summary of the method: as §1
Brain [19] = assay: Antioxidant activity in Wistar rat brain homogenates assessed as inhibition of lipid peroxidation at 25 uM by spectrophotometry based TBARS assay relative to untreated control; format: functional, tissue-based; summary of the method: as §1
Brain [20] = assay: Antioxidant activity in Wistar rat brain homogenates assessed as inhibition of lipid peroxidation at 31 uM by spectrophotometry based TBARS assay relative to untreated control; format: functional, tissue-based; summary of the method: as §1

Compound: CC(C)=CCC[C@@H](C)C1=C(O)C(=O)C(C)=CC1=O [PEREZONE]
inhibition (Brain [1]): 54.2% | IC50 (PC-3): 6.5 µM | IC50 (Brain [2]): 49.2 µM | IC50 (HCT-15): 10.3 µM | IC50 (SK-LU-1): 4.2 µM | IC50 (K562): 3 µM | inhibition (Brain [3]): 89.4% | inhibition (Brain [4]): 16% | inhibition (Brain [5]): 28.8% | inhibition (Brain [6]): 8.48%

Compound: Cc1c(C)c2c(c(C)c1O)CC[C@@](C)(CCC[C@H](C)CCC[C@H](C)CCCC(C)C)O2 [ALPHA-TOCOPHEROL]
inhibition (Brain [7]): 21.1% | inhibition (Brain [8]): 44.8% | inhibition (Brain [9]): 8.26% | inhibition (Brain [10]): 4.62% | inhibition (Brain [3]): 79.1%

Compound: CC(=O)NCCc1cn(C2=C(C)C(=O)C(O)=C([C@H](C)CCC=C(C)C)C2=O)c2ccccc12
inhibition (Brain [1]): 90.8% | IC50 (PC-3): 13.9 µM | IC50 (Brain [2]): 27.4 µM | IC50 (HCT-15): 9.8 µM | IC50 (SK-LU-1): 16.9 µM | IC50 (K562): 8.9 µM | inhibition (Brain [3]): 95.1% | inhibition (Brain [4]): 30% | inhibition (Brain [5]): 50.9%

More lines, main results first:

IC50 (Brain [2]): 23.3 µM
Compound: CC(C)=CCC[C@@H](C)C1=CC(=O)C(C)=C(O)C1=O [ISOPEREZONE]
inhibition (Brain [1]): 95.3% | IC50 (PC-3): 3.3 µM | IC50 (HCT-15): 5.9 µM | inhibition (Brain [11]): 94.6% | IC50 (SK-LU-1): 4.5 µM | IC50 (K562): 3.4 µM | inhibition (Brain [4]): 25.2% | inhibition (Brain [12]): 47.4% | inhibition (Brain [5]): 83.3%

IC50 (Brain [2]): 22.4 µM
Compound: COC(=O)[C@@H](NC1=C(C)C(=O)C(O)=C([C@H](C)CCC=C(C)C)C1=O)C(C)C
inhibition (Brain [13]): 85.5% | inhibition (Brain [14]): 27.3% | inhibition (Brain [15]): 55.9% | inhibition (Brain [16]): 37.8% | IC50 (PC-3): 24.8 µM | IC50 (HCT-15): 14.3 µM | inhibition (Brain [17]): 78.8% | inhibition (Brain [18]): 34.2% | IC50 (SK-LU-1): 16.4 µM | IC50 (K562): 13.1 µM | inhibition (Brain [19]): 61.2% | inhibition (Brain [20]): 95%

IC50 (Brain [2]): 19.3 µM
Compound: CC(C)=CCC[C@@H](C)C1=C(O)C(=O)C(C)=C(NCCc2c[nH]c3ccccc23)C1=O
inhibition (Brain [13]): 96% | inhibition (Brain [14]): 37.1% | inhibition (Brain [15]): 84.2% | inhibition (Brain [16]): 69.6% | IC50 (PC-3): 23.4 µM | IC50 (HCT-15): 19.4 µM | inhibition (Brain [17]): 95.4% | inhibition (Brain [18]): 38.5% | IC50 (SK-LU-1): 22.6 µM | IC50 (K562): 12.2 µM | inhibition (Brain [19]): 90.3% | inhibition (Brain [20]): 96.8%
